Source: ChEMBL document CHEMBL1806387, “Discovery of 1,2,4-thiadiazolidine-3,5-dione analogs that exhibit unusual and selective rapid cell death kinetics against acute myelogenous leukemia cells in culture” (Bioorg Med Chem Lett, 2011)
Active and inactive are the calls of the source. The calls are words filed in the database; no cut-off is given here.

Legend:
[1] = system: MV4-11; test: Cytotoxicity against human MV411 cells after 24 hrs by Annexin V-Fluorescein isothiocyanate and 7-aminoactinomycin D staining; format: functional; conditions: MV4-11, 24 h, read-out: LD50 (the source's name)
How it was run: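 MV4-11 human AML cells (ATCC) seeded at 300,000 cells/mL in IMDM with 10% FBS. Cells exposed to at least 4 concentrations for 24 hours. Stained with Annexin V-FITC and 7-AAD, then run on flow cytometry (BD LSRII) 15 minutes later. Viable cells gated as Annexin V-negative/7-AAD-negative and expressed as percent of untreated control.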

[2] = Cytotoxicity against human hematopoietic stem cells assessed as reduction of cell viability after 24 hrs by Annexin V-Fluorescein isothiocyanate and 7-aminoactinomycin D staining; format: cell-based
[3] = system: MV4-11; test: Cytotoxicity against human MV411 cells assessed as reduction of cell viability at 10 uM after 30 mins by Annexin V-Fluorescein isothiocyanate and 7-aminoactinomycin D staining; format: functional, cell-based
How it was run: (§1)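 MV4-11 cells (ATCC) seeded at 300,000 cells/mL in IMDM with 10% FBS and exposed to compound for the stated time in time-course runs. Cells stained with Annexin V-FITC plus 7-AAD and read by flow cytometry 15 minutes later. Viability is the Annexin V-negative/7-AAD-negative fraction, expressed relative to untreated control.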

[4] = system: MV4-11; test: Cytotoxicity against human MV411 cells assessed as reduction of cell viability at 5 uM after 1 to 2 hrs by Annexin V-Fluorescein isothiocyanate and 7-aminoactinomycin D staining; format: functional, cell-based; how it was run: as §1
[5] = system: MV4-11; test: Cytotoxicity against human MV411 cells assessed as reduction of cell viability at 5 uM after 24 hrs by Annexin V-Fluorescein isothiocyanate and 7-aminoactinomycin D staining; format: functional, cell-based; how it was run: as §1
[6] = system: MV4-11; test: Cytotoxicity against human MV411 cells assessed as reduction of cell viability at 20 uM after 2 hrs by Annexin V-Fluorescein isothiocyanate and 7-aminoactinomycin D staining; format: functional, cell-based; how it was run: as §1
[7] = system: MV4-11; test: Cytotoxicity against human MV411 cells assessed as reduction of cell viability at 20 uM after 30 mins by Annexin V-Fluorescein isothiocyanate and 7-aminoactinomycin D staining; format: functional; how it was run: as §1
[8] = system: MV4-11; test: Cytotoxicity against human MV411 cells assessed as reduction of cell viability at 10 uM after 24 hrs by Annexin V-Fluorescein isothiocyanate and 7-aminoactinomycin D staining; format: functional, cell-based; how it was run: as §1
[9] = system: MV4-11; test: Cytotoxicity against human MV411 cells assessed as reduction of cell viability at 10 uM after 2 hrs by Annexin V-Fluorescein isothiocyanate and 7-aminoactinomycin D staining; format: functional, cell-based; how it was run: as §1
[10] = system: MV4-11; test: Cytotoxicity against human MV411 cells assessed as reduction of cell viability at 5 uM after 30 mins by Annexin V-Fluorescein isothiocyanate and 7-aminoactinomycin D staining; format: functional; how it was run: as §1

SMILES | CC50 [1] | Activity [2] | further results
Cl.NCc1ccc(Cn2c(=O)sn(CCCl)c2=O)cc1 | 3.01 µM | Non-toxic | –
O=C([O-])c1ccc(Cn2c(=O)sn(CCCl)c2=O)cc1.[Na+] | > 20 µM | Non-toxic | –
O=c1sn(CCCl)c(=O)n1Cc1ccccc1 | 2.03 µM | Non-toxic | Activity [3]: Active; Activity [4]: Active
Cl.NCc1cccc(Cn2c(=O)sn(CCCl)c2=O)c1 | 4.4 µM | Non-toxic | –
CCn1sc(=O)n(Cc2ccc(CN)cc2)c1=O.Cl | 15.5 µM | Non-toxic | –
C=CCn1sc(=O)n(Cc2ccccc2)c1=O | 9.2 µM | Non-toxic | Activity [5]: inactive; Activity [6]: Active; Activity [7]: 50%; Activity [8]: Active
CCn1sc(=O)n(Cc2ccccc2)c1=O [KRM-7777] | 9.21 µM | Non-toxic | –
CCCn1sc(=O)n(Cc2ccccc2)c1=O | 11.6 µM | Non-toxic | –
Cn1sc(=O)n(Cc2ccccc2)c1=O | 4.01 µM | Non-toxic | Activity [6]: Active
O=c1sn(CCBr)c(=O)n1Cc1ccccc1 | 3.5 µM | Non-toxic | Activity [9]: Active; Activity [10]: 50%
C=CCn1sc(=O)n(Cc2ccc(CN)cc2)c1=O.Cl | 6.7 µM | Non-toxic | –
Cl.NCc1ccc(Cn2c(=O)sn(CCBr)c2=O)cc1 | 4.51 µM | Non-toxic | –
